Results gathered from unrelated publications.
Target: MAP/microtubule affinity-regulating kinase 4 (MARK4, Homo sapiens, UniProt Q96L34)
One construct used (Q96L34 1-752): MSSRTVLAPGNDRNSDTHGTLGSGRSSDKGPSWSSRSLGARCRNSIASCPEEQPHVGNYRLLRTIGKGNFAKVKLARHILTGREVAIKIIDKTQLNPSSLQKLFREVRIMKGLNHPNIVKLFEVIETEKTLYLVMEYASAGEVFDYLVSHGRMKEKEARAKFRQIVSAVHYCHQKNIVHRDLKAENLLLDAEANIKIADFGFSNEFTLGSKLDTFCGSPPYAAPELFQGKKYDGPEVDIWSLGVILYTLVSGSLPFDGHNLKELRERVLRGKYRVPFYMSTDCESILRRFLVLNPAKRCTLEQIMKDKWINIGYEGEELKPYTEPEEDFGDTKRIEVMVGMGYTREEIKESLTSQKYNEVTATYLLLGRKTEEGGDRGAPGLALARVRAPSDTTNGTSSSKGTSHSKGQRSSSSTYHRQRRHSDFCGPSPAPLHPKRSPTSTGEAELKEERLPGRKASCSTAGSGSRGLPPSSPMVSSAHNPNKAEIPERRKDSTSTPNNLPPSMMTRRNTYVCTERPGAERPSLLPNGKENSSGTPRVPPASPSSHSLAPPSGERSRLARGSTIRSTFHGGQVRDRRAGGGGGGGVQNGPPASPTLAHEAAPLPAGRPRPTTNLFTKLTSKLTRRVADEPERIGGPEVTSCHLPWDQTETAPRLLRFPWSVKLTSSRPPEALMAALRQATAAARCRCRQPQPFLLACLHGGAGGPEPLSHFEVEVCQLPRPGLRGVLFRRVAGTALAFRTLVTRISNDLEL

Compound	observed	mode	method	concentration	measurement	result
O=c1[nH]c2ccccc2n1C1CCN(Cc2ccc(-c3[nH]c4cc5ncnc5cc4nc3-c3ccccc3)cc2)CC1	cell-free assay			0.5 µM	remaining signal	102%
Cn1cc(-c2cccc(N3CCc4c(sc5c4CC(C)(C)C5)C3=O)c2CO)cc(Nc2ccncn2)c1=O	enzyme activity	inhibitor		1 µM	inhibition	3%
CC(C)(C)c1cc(C=C(C#N)C#N)cc(Br)c1O	enzyme activity	inhibitor		0.5 µM	remaining activity	103%
COc1ncccc1-c1cnn2ccc(N3CCN(C(=O)OC(C)C)CC3)nc12	binding		competition with immobilised ligand	1 µM	remaining binding	100%
COc1cc(Nc2ncc(F)c(Nc3ccc4c(n3)NC(=O)C(C)(C)O4)n2)cc(OC)c1OC	binding		competition with immobilised ligand	10 µM	inhibition	99%
Cc1nn(C)cc1-c1nc2c(N3CCN(Cc4ccc(Cl)cc4)CC3)c(Cl)cnc2[nH]1	binding		competition with immobilised ligand	1 µM	remaining binding	29%
Nc1ncc(-c2nc(N3CCOCC3)nc(N3CCOCC3)n2)c(C(F)F)n1	binding		competition with immobilised ligand	10 µM	remaining binding	90%
Cn1cc(-c2cc(F)cc(N3CCn4c(cc5c4CCCC5)C3=O)c2CO)cc(Nc2ccc(N3CCN(C4COC4)CC3)cn2)c1=O	enzyme activity	inhibitor		0.1 µM	inhibition	9%
Cn1cncc1[C@@](O)(COc1ccc(C#N)cc1-c1ccc(OC(F)(F)F)cc1)c1ccc(C#N)cc1	cell-free assay		competition with immobilised ligand	1 µM	remaining binding	100%
